Laboratory results from ChEMBL document CHEMBL1137181, “Synthesis and DP-IV inhibition of cyano-pyrazoline derivatives as potent anti-diabetic agents” (Bioorg Med Chem Lett, 2004).

Columns and labels:
Dipeptidyl peptidase 4 [1] = target: Dipeptidyl peptidase 4 (Rattus norvegicus, UniProt P14740); test: Inhibitory concentration against rat dipeptidyl peptidase IV
Procedure, shortened: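 Rat plasma (20 µL) as enzyme source, incubated 1 h at room temperature, pH 7.8, with Ala-Pro-AFC (40 µM) ± inhibitor dissolved in DMSO (5% final in assay). Released AFC read by fluorescence (ex 360 nm, em 485 nm). IC50 obtained by curve analysis.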

Dipeptidyl peptidase 4 [2] = target: Dipeptidyl peptidase 4 (Sus scrofa, UniProt P22411); test: Inhibitory concentration against dipeptidyl peptidase IV of porcine kidney; format: functional, tissue-based
Procedure, shortened: (§1)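 DP-IV activity from Caco-2 cells or porcine kidney, measured as AFC fluorescence (ex 360 nm, em 485 nm) liberated from Ala-Pro-AFC with or without inhibitor. Compounds in DMSO, 5% in assay mixture. IC50 obtained by curve analysis.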

Dipeptidyl peptidase 4 [3] = target: Dipeptidyl peptidase 4 (Homo sapiens, UniProt P27487); test: Inhibitory concentration against dipeptidyl peptidase IV in Caco-2 cell assay; format: functional, cell-based; procedure, shortened: as §1
[4] = target: Dipeptidyl peptidase 4 (Mus musculus) (UniProt P28843); test: Effective dose for inhibition of dipeptidyl peptidase IV in mice after 1 hr subcutaneous administration; format: functional, organism-based
Sequence of Dipeptidyl peptidase 4 (Mus musculus) (P28843 whole entry, looked up): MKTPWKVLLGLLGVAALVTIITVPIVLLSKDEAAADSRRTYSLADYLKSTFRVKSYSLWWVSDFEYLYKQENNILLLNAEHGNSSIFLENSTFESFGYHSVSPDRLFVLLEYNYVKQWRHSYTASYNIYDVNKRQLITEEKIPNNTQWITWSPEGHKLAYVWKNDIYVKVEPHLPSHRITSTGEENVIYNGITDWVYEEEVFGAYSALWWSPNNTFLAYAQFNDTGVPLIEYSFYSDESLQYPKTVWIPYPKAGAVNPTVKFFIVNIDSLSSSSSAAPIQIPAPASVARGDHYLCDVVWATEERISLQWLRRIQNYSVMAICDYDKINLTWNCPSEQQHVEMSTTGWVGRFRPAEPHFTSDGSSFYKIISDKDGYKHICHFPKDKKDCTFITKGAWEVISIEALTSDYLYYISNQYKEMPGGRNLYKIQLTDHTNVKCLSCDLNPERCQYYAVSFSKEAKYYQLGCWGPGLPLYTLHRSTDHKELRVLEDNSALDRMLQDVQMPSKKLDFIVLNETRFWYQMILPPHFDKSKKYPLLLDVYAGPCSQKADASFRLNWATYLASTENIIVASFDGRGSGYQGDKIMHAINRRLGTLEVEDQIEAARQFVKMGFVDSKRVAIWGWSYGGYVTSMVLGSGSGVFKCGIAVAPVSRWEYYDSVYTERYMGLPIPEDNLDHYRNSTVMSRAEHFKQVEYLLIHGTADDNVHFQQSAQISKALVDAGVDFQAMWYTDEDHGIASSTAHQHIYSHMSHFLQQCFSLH

Sequence of Dipeptidyl peptidase 4 (Rattus norvegicus, UniProt P14740) (P14740 whole entry): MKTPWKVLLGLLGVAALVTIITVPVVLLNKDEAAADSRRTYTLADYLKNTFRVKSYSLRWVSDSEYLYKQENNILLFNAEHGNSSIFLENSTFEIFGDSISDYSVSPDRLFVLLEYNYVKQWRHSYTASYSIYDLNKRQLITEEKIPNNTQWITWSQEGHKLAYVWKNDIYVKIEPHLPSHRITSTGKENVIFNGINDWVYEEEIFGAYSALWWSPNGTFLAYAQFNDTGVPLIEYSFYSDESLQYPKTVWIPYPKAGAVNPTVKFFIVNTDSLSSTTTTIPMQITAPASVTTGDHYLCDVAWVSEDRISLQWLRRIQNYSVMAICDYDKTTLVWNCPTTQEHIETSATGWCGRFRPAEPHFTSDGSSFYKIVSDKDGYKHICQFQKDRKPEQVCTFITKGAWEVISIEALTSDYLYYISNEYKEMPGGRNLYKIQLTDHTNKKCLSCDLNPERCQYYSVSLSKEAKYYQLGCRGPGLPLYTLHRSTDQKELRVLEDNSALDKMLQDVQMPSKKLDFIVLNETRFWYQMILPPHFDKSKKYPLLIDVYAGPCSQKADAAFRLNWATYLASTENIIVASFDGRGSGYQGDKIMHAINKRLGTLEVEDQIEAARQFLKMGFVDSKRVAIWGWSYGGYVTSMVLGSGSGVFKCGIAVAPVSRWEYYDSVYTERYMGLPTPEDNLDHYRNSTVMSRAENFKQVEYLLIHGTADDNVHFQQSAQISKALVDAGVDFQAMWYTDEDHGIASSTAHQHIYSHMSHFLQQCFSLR
Sequence of Dipeptidyl peptidase 4 (Sus scrofa, UniProt P22411) (P22411 whole entry): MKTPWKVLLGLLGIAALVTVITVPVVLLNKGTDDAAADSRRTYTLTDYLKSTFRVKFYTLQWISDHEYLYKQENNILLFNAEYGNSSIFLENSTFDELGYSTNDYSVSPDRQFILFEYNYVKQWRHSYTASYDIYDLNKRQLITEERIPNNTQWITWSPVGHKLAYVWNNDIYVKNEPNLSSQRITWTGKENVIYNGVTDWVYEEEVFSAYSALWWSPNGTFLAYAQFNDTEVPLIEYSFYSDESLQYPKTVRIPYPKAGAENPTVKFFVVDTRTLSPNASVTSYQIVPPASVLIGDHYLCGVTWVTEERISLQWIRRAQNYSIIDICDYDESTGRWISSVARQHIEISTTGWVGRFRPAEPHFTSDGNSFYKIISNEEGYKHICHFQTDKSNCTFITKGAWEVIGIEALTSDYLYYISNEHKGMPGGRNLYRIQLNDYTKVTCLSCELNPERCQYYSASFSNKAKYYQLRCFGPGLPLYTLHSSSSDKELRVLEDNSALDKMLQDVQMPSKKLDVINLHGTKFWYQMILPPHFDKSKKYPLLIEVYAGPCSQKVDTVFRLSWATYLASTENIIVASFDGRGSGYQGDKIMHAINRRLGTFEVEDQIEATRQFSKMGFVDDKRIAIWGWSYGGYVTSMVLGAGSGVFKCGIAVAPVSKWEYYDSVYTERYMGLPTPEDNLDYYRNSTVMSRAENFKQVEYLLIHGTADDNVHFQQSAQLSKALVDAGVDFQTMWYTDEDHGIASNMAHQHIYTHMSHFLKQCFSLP
Sequence of Dipeptidyl peptidase 4 (Homo sapiens, UniProt P27487) (P27487 whole entry): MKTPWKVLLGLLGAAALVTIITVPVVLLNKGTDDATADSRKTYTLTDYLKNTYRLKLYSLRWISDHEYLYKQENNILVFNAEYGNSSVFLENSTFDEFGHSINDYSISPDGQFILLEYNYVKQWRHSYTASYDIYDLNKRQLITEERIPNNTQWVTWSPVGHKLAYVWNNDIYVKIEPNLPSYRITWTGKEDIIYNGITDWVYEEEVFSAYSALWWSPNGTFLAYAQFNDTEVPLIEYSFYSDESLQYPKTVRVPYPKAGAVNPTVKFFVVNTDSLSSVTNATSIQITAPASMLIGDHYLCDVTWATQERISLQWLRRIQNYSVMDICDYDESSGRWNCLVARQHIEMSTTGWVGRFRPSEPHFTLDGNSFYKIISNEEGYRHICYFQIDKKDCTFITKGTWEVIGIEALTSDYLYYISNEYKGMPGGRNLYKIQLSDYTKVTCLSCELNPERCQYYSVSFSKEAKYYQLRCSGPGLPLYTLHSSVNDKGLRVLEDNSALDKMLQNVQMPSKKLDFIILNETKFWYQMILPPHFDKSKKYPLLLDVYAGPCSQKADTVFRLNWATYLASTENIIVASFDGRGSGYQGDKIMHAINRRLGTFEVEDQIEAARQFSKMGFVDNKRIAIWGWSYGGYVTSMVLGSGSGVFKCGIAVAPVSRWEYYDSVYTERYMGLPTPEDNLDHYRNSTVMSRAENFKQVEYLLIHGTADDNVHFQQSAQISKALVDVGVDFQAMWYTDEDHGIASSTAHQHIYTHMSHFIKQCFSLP

IC50 (Dipeptidyl peptidase 4 [1]) [nM] | Compound | further results
4400 | N#CC1CC=NN1C(=O)CNC1CCC(NC(=O)c2ccccc2)CC1 (stereo not drawn) | 
1500 | N#CC1CC=NN1C(=O)CNC12CC3CC(CC(C3)C1)C2 (stereo not drawn) | 
24400 | CC(C)(C)NCC(=O)N1N=CCC1C#N (stereo in doubt; 5a) | 
3200 | N#CC1CC=NN1C(=O)CNC1C2CC3CC(C2)CC1C3 (stereo not drawn) | 
360 | N#Cc1ccc(NCCNCC(=O)N2N=CC[C@H]2C#N)nc1 | IC50 (Dipeptidyl peptidase 4 [2]): 440 nM
660 | N#CC1CC=NN1C(=O)[C@H](CCCCN)NC(=O)OCc1ccccc1 (stereo partly drawn) | 
220 | CCC(C)[C@@H](N)C(=O)N1N=CCC1C#N (stereo partly drawn) | IC50 (Dipeptidyl peptidase 4 [2]): 80 nM; IC50 (Dipeptidyl peptidase 4 [3]): 130 nM; ED50 [4]: 16.1 mg/kg
800 | N#Cc1ccc(NCCNCC(=O)N2N=CCC2C#N)nc1 (stereo not drawn) | IC50 (Dipeptidyl peptidase 4 [2]): 960 nM; ED50 [4]: 4.1 mg/kg
6400 | N#CC1CC=NN1C(=O)CNC12CC3CC(CC(O)(C3)C1)C2 (stereo not drawn) | 
2600 | N#CC1CC=NN1C(=O)CNC1CCCCCCC1 (stereo not drawn) | 
4300 | CC(C)C[C@H](N)C(=O)N1N=CCC1C#N (stereo partly drawn) | 
60 | N#Cc1ccc(NCCNCC(=O)N2NCC[C@H]2C#N)nc1 | 
1900 | CC(C)[C@@H](N)C(=O)N1N=CCC1C#N (stereo partly drawn) | 
2100 | N#CC1CC=NN1C(=O)CNC1CC2CCC1C2 (stereo not drawn) | 
2800 | N#CC1CC=NN1C(=O)CNC1CCCCC1 (stereo in doubt; 5c) | 
1200 | C[C@@H](N)C(=O)N1N=CCC1C#N (stereo partly drawn) | 
1200 | N#CC1CC=NN1C(=O)CNC1CCC(Nc2ccc([N+](=O)[O-])cn2)CC1 (stereo not drawn) | 
5200 | N#Cc1ccc(NCCNCC(=O)N2N=CC[C@@H]2C#N)nc1 | IC50 (Dipeptidyl peptidase 4 [2]): 6820 nM
1300 | N#CC1CC=NN1C(=O)CNC1CCCC1 (stereo not drawn) | 
1200 | N#CC1CC=NN1C(=O)CNCCNc1ccc([N+](=O)[O-])cn1 (stereo not drawn) | 
2300 | N#CC1CC=NN1C(=O)CNC1CCCCC1 (stereo in doubt; 1g) | 
